Only some compounds are listed: those with a hit (about 1.3% of all), similar ones and a draw of the others.
JMJD2C inh: inhibitors of GASC-1 histone demethylase, primary screen, biochemical, fluorescence, DELFIA europium; Lysine-specific demethylase 4C (Homo sapiens), Q9H3R0; GST-JMJD2C(1-420) H3K9me3 demethylation; inhibition, % at 2.35 µM; hit rate 0.069% among 330,000;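 active means more than half of a compound's replicate wells show inhibition beyond 50%, single wells judged on their own value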;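 further: signal counts dimethyl H3K9 product captured on neutravidin plate; 0% = median of DMSO wells and 100% = 0.3 times that DMSO median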
Target sequence (Q9H3R0 1-420 limits assumed): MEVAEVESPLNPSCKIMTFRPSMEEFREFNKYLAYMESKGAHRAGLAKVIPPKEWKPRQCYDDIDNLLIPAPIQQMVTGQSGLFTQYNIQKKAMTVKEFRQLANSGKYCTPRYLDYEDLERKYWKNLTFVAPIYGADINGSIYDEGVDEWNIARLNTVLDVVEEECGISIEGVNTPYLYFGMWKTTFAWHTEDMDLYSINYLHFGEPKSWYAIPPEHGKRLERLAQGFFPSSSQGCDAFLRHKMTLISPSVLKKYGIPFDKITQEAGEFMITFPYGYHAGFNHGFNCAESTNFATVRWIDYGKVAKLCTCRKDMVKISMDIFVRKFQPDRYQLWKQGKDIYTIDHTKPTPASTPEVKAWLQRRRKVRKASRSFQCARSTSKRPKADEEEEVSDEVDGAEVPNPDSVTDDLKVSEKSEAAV
NR2E3 ag-1: NR2E3 agonists in two-hybrid cells, primary screen, cell-based, luminescence, CHO-S, Gal4-NCOR/VP16-NR2E3; luciferase; Photoreceptor-specific nuclear receptor (Homo sapiens), Q9Y5X4; inhibition of corepressor binding, % at 3.98 µM; hit rate 0.35% among 360,000;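 active means inhibition above the mean of all tested compounds plus 3 SD, cut at about 70% in these data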;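 further: 0% = DMSO with NR2E3 transfected cells and 100% = cells lacking NR2E3 construct; higher means lower luciferase signal from less NR2E3 corepressor binding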
Furin inhibitor: human furin inhibitors, primary screen, biochemical, fluorescence intensity; P09958; purified furin, fluorogenic substrate cleavage; inhibition, % at 20 µM or 30 µM; hit rate 0.061% among 220,000; AID 463115, 2010; in the data active means inhibition above about 25%
NR2E3 ag-2: inhibitors of NR2E3-RetCOR corepressor binding, primary screen, NR2E3 agonist project, biochemical, TR-FRET, GST-NR2E3, biotin-RetCOR; hit rate 0.12% among 320,000; Photoreceptor-specific nuclear receptor (Homo sapiens), Q9Y5X4; inhibition of corepressor binding, % at 4.78 µM; 1536-well;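 active means percent inhibition above the cutoff of mean plus 3 SD of all tested compounds, set per screening campaign, cut at about 20% in these data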;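 further: 0% = DMSO wells and 100% = biotin wells as full block of FRET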
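Assay system: NR2E3–RetCOR corepressor complex. Quantity: 1.35 nM GST-NR2E3. Buffer or medium: pH 7.5 Tris-based buffer. Reagent: biotinylated RetCOR corepressor at 7 nM final. Schedule: 5 h at 4 °C. Detection: TR-FRET, emission read at 617 and 671 nm. Replicates: one well per compound, singlicate testing.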
PGE2 EP2 inh: human EP2 receptor antagonists, primary screen, TR-FRET cAMP, C6 glioma cells. AID 1422, 2008. hit rate 0.52% among 260,000. inhibition, % at 25 µM. Prostaglandin E2 receptor EP2 subtype (Homo sapiens), P43116. C6 glioma cells expressing human EP2; cells stimulated with saturating PGE2;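 active means percent inhibition above 40 after rounding to a whole number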;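 further: rat C6 glioma host cells with rolipram phosphodiesterase inhibitor present; the protocol text gives 20 µM as final concentration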
EP2 modulator: EP2 receptor modulators, cAMP readout, primary screen, cell-based, HTRF cAMP, PGE2 stimulation; Prostaglandin E2 receptor EP2 subtype (Homo sapiens), P43116; EP2-expressing cells, cAMP HTRF FRET, PGE2 co-stimulation; hit rate 0.83% among 260,000; AID 940, 2007; induction, % at 25 µM;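 active means compounds whose cAMP rise, as percent of the full-agonist control response, exceeds 60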;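 further: rat C6 glioma line stably carrying human EP2 under a CMV promoter; the protocol text gives 20 µM as final concentration; 100% = response of wells given 1 µM PGE2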
NR2E3 ag conf: NR2E3 agonist confirmation in cells, cell-based, luminescence, CHO-S two-hybrid. shares compounds with NR2E3 ag-1. CHO-S mammalian two-hybrid NR2E3-NCOR, luciferase luminescence. inhibition, % at 3.98 µM. hit rate 51% among 2,300. AID 624378, 2012;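 active means average inhibition above a cutoff equal to the mean inhibition of all tested compounds plus one SD, cut at about 70% in these data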;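 further: 0% = DMSO in NR2E3 cells and 100% = DMSO in cells lacking NR2E3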
VP16 counter: GAL4-VP16 reporter modulators, confirmation, counter-screen for NR2E3 agonist project, cell-based, luminescence, CHO-S, high throughput. shares compounds with NR2E3 ag-1. CHO-S GAL4-VP16 luciferase reporter. inhibition, % at 3.98 µM. hit rate 29% among 2,300. AID 624379, 2012;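 active means mean inhibition above a cutoff equal to the average over all tested compounds plus one standard deviation, cut at about 70% in these data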;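 further: luciferase from a UAS reporter driven by GAL4-VP16 transactivation; 0% = DMSO with VP16-transfected cells and 100% = DMSO with cells lacking VP16; higher means less reporter light so more repression of VP16 activity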
Active calls of the source: *; x = no result given.

SMILES	JMJD2C inh	NR2E3 ag-1	Furin inhibitor	NR2E3 ag-2	PGE2 EP2 inh	EP2 modulator	NR2E3 ag conf	VP16 counter
COc1ccc(/C(C)=N/NC(=S)NCCc2ccccc2)c(O)c1	6	48	x	2	x	x	-18	-1
CC(C)(C)OC(=O)N1CC=C2C(C1)C(c1ccc(Cl)s1)C(C#N)=C(N)C2(C#N)C#N (stereo unspecified)	x	x	x	x	20	-99	x	x
Cc1cc(C)c(CN2CCN(C(=O)Cn3cnc4c(OCc5ccccc5)ncnc43)CC2)c(C)c1	-27	71*	x	x	x	x	67	56
COc1ccc(OC)c(-c2cc(C(=O)Nc3c(C)n(C)n(-c4ccccc4)c3=O)no2)c1	-5	51	-15	-2	6	9	13	21
CCOc1ccc2[nH]c(=O)c(CN(Cc3cccnc3)C(=O)Nc3ccccc3OC)cc2c1	-7	7	-24	2	12	-7	x	x
c1ccc(N(c2ccccc2)c2nc(N3CCCC3)nc(-n3ccnc3)n2)cc1	-9	-26	-33	-1	x	54	x	x
Cc1cccc(NC(=S)N=Nc2c(O)[nH]c3ccccc23)c1	9	67	-22	-5	11	-23	13	-11
COCC(=O)Nc1ccc(S(=O)(=O)N2CCCCC2)cc1	x	x	x	x	8	-30	x	x
O=C(Nc1cc(Cl)ccc1N1CCOCC1)c1ccco1	6	5	x	x	x	x	x	x
O=S(=O)(Nc1cccc2ncccc12)c1cccs1	-7	97*	-14	3	1	2	48	24
Cc1cccc(NC(=S)N=Nc2c(O)n(CN3CCOCC3)c3ccccc23)c1C	1	72*	-1	0	6	-20	15	22
COc1ccc(CNc2ncnc3sccc23)cc1	0	94*	x	4	x	x	82*	63
COc1ccc(/C(O)=C2/C(=O)C(=O)N(CCCN(C)C)C2c2ccccn2)cc1 (stereo unspecified)	x	x	x	x	12	-9	x	x
COc1ccccc1CCC(=O)NC1CCCc2c1cnn2-c1ccc(F)cc1 (stereo unspecified)	x	x	x	x	14	-94	x	x
O=C(O)c1ccccc1-c1ccccc1C(=O)Nc1ccc2c(c1)CCC2	4	-7	x	-4	x	x	x	x
CC(C)CNC(=S)N1CCC(c2nc(-c3ccc(F)cc3)no2)CC1	x	67	-39	0	4	-49	88*	67
Cc1nnc(N/N=C/c2ccc(Br)cc2)n1N	6	57	x	1	x	x	-7	6
Cc1cccc(C)c1NS(=O)(=O)c1ccc(-c2cnc(C3CC3)o2)cc1	7	70*	x	2	x	x	55	21
CN(C)C(=S)N=c1ssc(=S)n1Cc1cccnc1	x	86*	x	x	x	x	-24	-24
Cc1ccc2nc(-c3ccc(F)cc3)nc(SCC(=O)NCC3CCCO3)c2c1 (stereo unspecified)	2	8	x	2	x	x	x	x
CCOc1ccc(C(=O)O/N=C(\N)c2ccccn2)cc1	6	52	x	x	x	x	-58	-126
Cc1cc(C)nc(SCc2nnc(SCC(=O)O)n2-c2ccccc2)n1	-15	-6	-22	1	5	22	x	x
COc1cccc(/C=C2\SC(=S)N(CCC(=O)Nc3cccc(Br)c3)C2=O)c1	x	x	x	x	10	-12	x	x
Cc1nc2c(C(=O)NCCC(C)C)c[nH]n2c(=O)c1Cc1ccccc1F	9	100*	-17	-1	5	20	86*	58
C[C@H](CO)N1C[C@H](C)[C@@H](CN(C)C(=O)Nc2ccc3c(c2)OCCO3)OCc2cnnn2CCCC1=O	x	63	x	x	x	x	8	-22
SMILES	JMJD2C inh	NR2E3 ag-1	Furin inhibitor	NR2E3 ag-2	PGE2 EP2 inh	EP2 modulator	NR2E3 ag conf	VP16 counter
Cc1ccc(C(=O)N2CCN3C(=O)c4ccccc4C23c2ccc(Cl)cc2)cc1 (stereo unspecified)	4	74*	-15	2	9	-8	44	15
COc1cc(NC(=O)CSc2nccn2C)c(OC)cc1Cl	x	x	x	x	8	-32	x	x
O=C(CN1CCC(Nc2nc3c(c(=O)[nH]2)CCCC3)CC1)NC1CCCC1	x	x	x	x	x	4	x	x
CCOc1ccc2cc(C#N)c(SCC(=O)N3CCc4ccccc43)nc2c1	x	x	x	x	14	32	x	x
CCCCNc1c(-c2ccc(OC)c(SC3CCCCC3)c2)nc2ccc(C)cn12	x	61	x	x	x	x	46	26
COc1ccc(OC)c(N2CC(O)(c3ccccc3)[N+]3=C2SCCC3)c1 (stereo unspecified)	12	-27	-7	0	8	-25	x	x
OCC1OC(n2ccc3c(NO)ncnc32)C(O)C1O (stereo unspecified)	x	102*	x	x	x	x	99*	93*
COCCCNC(=S)N/N=C/c1ccccc1O	4	74*	-5	3	16	-45	-37	-11
CCCOC(=O)c1ccc(OCC(O)Cn2c(C)nc3ccccc32)cc1 (stereo unspecified)	-16	62	-14	x	x	-5	65	70
CSc1ccccc1OCc1cc(C(=O)NC(C)c2cnn(C)c2)no1 (stereo unspecified)	8	-78	x	5	x	x	x	x
COc1ccc(-c2cc(C(F)(F)F)nc(SCCC(=O)N3CCCCC3)n2)cc1	x	x	x	x	9	-20	x	x
O=C(NNc1ccnc2cc(Cl)ccc12)C1CCCCC1	-20	58	-22	-1	15	-44	97*	87*
O=C(CCCCCCN1C(=O)c2ccccc2C1=O)NC1CCCCC1	x	-9	-16	0	20	-16	x	x
CC(C)NC(=O)C1CCN(C(=O)c2cc3sccc3n2Cc2ccc(F)cc2)CC1	2	-11	-27	-2	-5	-22	x	x
COc1ccccc1NC(=O)CSc1nnc(-c2cccnc2)n1-c1cc(C)ccc1C	x	x	x	x	10	-46	x	x
Cc1ccc(S(=O)(=O)NCCC2=CCCCC2)cc1C(N)=O	-5	75*	x	-1	x	x	84*	62
Cn1c(=O)n(C)c2cc(NS(=O)(=O)c3ccc(C(C)(C)C)cc3)ccc21	7	63	-13	2	3	-23	82*	76*
